Screening data deposited in PubChem by several laboratories.
SENP6 block = blocks the human protease SENP6. Q9GZR1. Recombinant SENP6 catalytic domain, aminoluciferin luminescence. inhibition, % at 10 µM. 330,000 compounds, 1.8% hits. AID 2599;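 active = inhibition above about 50% at the single tested dose, limit read from the data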;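 note: plate controls were DMSO wells with enzyme for no effect and DMSO wells lacking enzyme for full effect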
Platelet DG rel = modulates dense granule release in human platelets | human platelet-rich plasma, SFLLRN dense granule ATP release, luminescence | inhibition, %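 (compounds screened at 7.5 µM in platelet-rich plasma)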 | 300,000 compounds, 0.22% hits;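 active = mean replicate score, as percent of positive control, at or above 50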
SENP8 block-1 = blocks the human protease SENP8; Q96LD8; purified SENP8, Z-RLRGG-aminoluciferin cleavage, luminescence; inhibition, % at 10 µM; 330,000 compounds, 1.2% hits; AID 2540; in the data active = inhibition above about 50%
Target sequence (Q96LD8 whole entry, looked up): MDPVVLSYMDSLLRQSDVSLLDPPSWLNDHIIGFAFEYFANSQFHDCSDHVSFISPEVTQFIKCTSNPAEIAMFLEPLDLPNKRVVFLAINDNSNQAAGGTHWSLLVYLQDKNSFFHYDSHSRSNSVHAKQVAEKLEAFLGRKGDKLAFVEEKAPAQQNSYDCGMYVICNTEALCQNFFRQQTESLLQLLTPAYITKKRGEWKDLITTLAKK
SENP7 block = SENP7 protease inhibition; recombinant SENP7, Z-RLRGG-aminoluciferin luminescence, 40 min; AID 434973; inhibition, % at 5 µM; Q9BQF6; 330,000 compounds, 1.5% hits;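 active = inhibition above about 50% at the single test dose, limit read from the data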;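 note: plate controls were DMSO with enzyme for no effect and no enzyme buffer wells for full effect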
Target sequence (Q9BQF6 706-1050 limits assumed): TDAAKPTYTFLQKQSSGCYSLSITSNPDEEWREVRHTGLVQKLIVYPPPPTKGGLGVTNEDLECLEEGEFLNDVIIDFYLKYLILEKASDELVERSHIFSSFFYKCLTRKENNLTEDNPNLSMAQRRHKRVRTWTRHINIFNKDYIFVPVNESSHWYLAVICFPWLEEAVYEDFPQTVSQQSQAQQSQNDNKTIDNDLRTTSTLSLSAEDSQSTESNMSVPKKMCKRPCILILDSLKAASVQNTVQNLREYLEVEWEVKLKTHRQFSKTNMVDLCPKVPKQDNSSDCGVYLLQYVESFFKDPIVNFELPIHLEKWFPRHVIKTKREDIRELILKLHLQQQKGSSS
SENP8 block-2 = blocks human SENP8 cleavage of Nedd8 substrate | Q96LD8 | recombinant SENP8, Nedd8 substrate fluorescence | inhibition, % at 20 µM | 360,000 compounds, 0.64% hits | AID 602440; in the data active = inhibition mostly above about 40%, no sharp cut-off; inactive = mostly below about 27%
SENP1 inh = inhibitors of human SENP1 SUMO protease catalytic domain. Q9P0U3. recombinant SENP1 catalytic domain, CyPet-SUMO1-YPet FRET cleavage. inhibition, % at 10 µM. 360,000 compounds, 0.21% hits. AID 624204;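 active = inhibition at least 30% at 10 µM, raw YFP signal under a set limit, fluorescence ratio 0.5 to 1.5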;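 note: 0% = enzyme with DMSO and 100% = no enzyme wells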
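Test system: human SENP1 catalytic domain; medium: Tris pH 8 buffer plus EDTA, NaCl, BME, BSA, NP40, catalase; incubation: 50 min reaction at room temperature; technique: FRET, CFP and YFP emission; controls: no-enzyme low control and enzyme-plus-DMSO high control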
SENP8 inh conf = confirmation of human SENP8 protease inhibitors; shares compounds with SENP8 block-2; purified SENP8, Nedd8-AMC/pro-Nedd8 cleavage fluorescence, 30 min; inhibition, % at 25 µM; 1,400 compounds, 15% hits; AID 624319; in the data active = inhibition mostly above about 39%, no sharp cut-off; inactive = mostly below about 34%
Starred values were filed as active, the others as inactive; nt = no result shown. A selection: hits, their analogues and other compounds. The true share with any hit is near 2.6%.

SMILES	SENP6 block	Platelet DG rel	SENP8 block-1	SENP7 block	SENP8 block-2	SENP1 inh	SENP8 inh conf
O=C(/C=C/c1ccc2c(c1)OCO2)c1ccc(O)cc1O	nt	nt	nt	nt	40*	15	16
COc1ccc(/C=N/NC(=O)c2ccncc2)cc1[N+](=O)[O-]	3	-8	-5	-2	10	34	nt
O=C(Nc1cccc([N+](=O)[O-])c1)c1ccc(CSc2ccccc2)cc1	-4	-5	5	14	9	2	nt
C/C=C/c1ccc(OCCCn2cncn2)c(OC)c1	-10	0	-8	-15	47*	2	12
CCCN(CCC)CCCNc1ccc(C(=O)Nc2cccc(OC)c2)cc1[N+](=O)[O-]	-9	12	-6	-16	35*	3	6
CC(OC(=O)CCN=C1NS(=O)(=O)c2ccccc21)C(=O)c1ccccc1 (stereo not given)	2	5	-7	1	8	2	nt
C=CCN1C=CC(=C/C=C(/C#N)C(=O)OCC)C=C1	-31	-2	-12	-9	61*	-19	29
Cc1ccc(N2C(=O)[C@@H]3[C@H](C2=O)C2c4ccccc4C=CN2[C@@H]3C(=O)c2ccco2)cc1 (stereo not given in full)	nt	nt	nt	nt	49*	-25	89*
Cc1cc(C)c2c(c1)/C(=N/Nc1ccc(S(N)(=O)=O)cc1[N+](=O)[O-])CCC2	-3	20	3	9	53*	6	-3
Nc1nnnn1/N=C/c1ccco1	6	0	-4	3	30	2	nt
COc1ccc(Nc2ncnc3c2oc2ccccc23)cc1	12	-11	4	16	-120	2	nt
[O-]/C(=C(\C(=S)NCc1ccco1)[n+]1ccccc1)c1ccccc1Br	7	7	2	10	42*	1	33
CC1CCN(C(=O)CN2C(=O)C(=O)N(C(C)C)C2=O)c2ccccc2S1 (stereo not given)	6	nt	2	6	13	0	nt
O=S1(=O)CCN(Cc2ccccn2)CC1	3	7	-2	8	8	1	nt
COc1ccc(CNC(=O)CCCCCn2c(SCC#N)nc3cc4c(cc3c2=O)OCO4)cc1	-15	-7	-10	-4	3	0	nt
O=C(O)c1cc2ccccc2c2c1C(=O)c1ccccc1-2	nt	nt	nt	nt	4	-5	nt
CCc1ccc(N(C(C)=O)C2C=CS(=O)(=O)C2)cc1 (stereo not given)	12	-7	5	11	14	1	nt
O=C(O)c1cc2ccc(O)cc2oc1=O	nt	nt	nt	nt	-423	-29	nt
Cc1nc([N+](=O)[O-])c(C(=O)O)n1C	-27	-10	2	4	6	3	nt
Cc1ccc(-n2cnc(N)c2C(=O)c2cccc([N+](=O)[O-])c2)cc1	-4	0	4	2	55*	4	12
CCC(C)(C(=O)NC1CCCC1)N(CC1CCCO1)C(=O)c1ccc2c(c1)OCO2 (stereo not given)	-8	-2	-2	11	3	1	nt
CCN1CCSc2ccc(C(=O)NCc3ccccc3F)cc21	4	11	-3	-4	-471	-9	nt
Cc1ccc([C@@H]2C[C@H]3[C@@H](CN2S(=O)(=O)c2ccc(Cl)cc2)C(=O)C[C@@H](c2ccc(Cl)cc2)N3S(=O)(=O)c2ccccc2C)cc1	nt	nt	nt	nt	3	-1	nt
CC(C)(C)C(=O)NCCCc1nc2ccccc2n1CCCOc1ccc(Cl)cc1	-14	-75	-2	6	41*	1	25
Cc1cc(NS(=O)(=O)c2ccc3c(c2)OCCO3)no1	-10	-4	-3	1	42*	2	23
SMILES	SENP6 block	Platelet DG rel	SENP8 block-1	SENP7 block	SENP8 block-2	SENP1 inh	SENP8 inh conf
Cc1ccc(Cn2nc(-c3ccccc3)nc2-c2ccccc2)cc1	74*	-8	59*	68*	44*	2	3
COC(=O)C(C)NC(=O)C1CCCN1S(=O)(=O)c1cc(C)c(Cl)cc1C (stereo not given)	0	-4	-1	-3	15	0	nt
C(=N\Nc1nc(-c2cccnc2)nc2ccccc12)/c1ccccc1	-10	25	-13	1	-305	-8	nt
COc1cc(/C=C2\SC(=O)N(Cc3ccc(F)cc3)C2=O)cc([N+](=O)[O-])c1O	7	6	7	-4	40*	10	21
COCC(=O)N1CCN(c2ccc([N+](=O)[O-])cc2)CC1	-3	4	-4	4	42*	4	26
CC1CCCCC1NC(=O)C(Cc1ccccc1)NS(=O)(=O)c1cccs1 (stereo not given)	-2	-6	4	0	-6	0	nt
O=c1oc2ccccc2cc1-c1ccc(O)cc1O	-15	13	-1	8	-243	1	nt
CCOC(=O)C(/C=C(\C#N)C(=O)OCC)=C(/N)N1CCN(c2ccc(Cl)cc2)CC1	-7	-4	-3	7	46*	-4	23
CN(c1ccccc1)S(=O)(=O)c1ccc(C(=O)N2CCc3ccccc3C2)cc1	-11	2	-6	-15	12	3	nt
O=C(O)/C=C/C(=O)Nc1ccc(C(=O)c2ccccc2)cc1	-9	2	-6	0	13	1	nt
Cc1cc(Cl)ccc1NNC(N)=S	-13	-15	-8	14	61*	1	-8
O=C(Nc1ccc(N2CCCC2)cc1)c1ccc([N+](=O)[O-])cc1Cl	-15	-2	-4	-7	43*	4	16
O=C(NN=Cc1ccc(N2CCOCC2)s1)c1ccc([N+](=O)[O-])cc1	-2	nt	-2	-5	43*	6	31
Nc1ccc2c(c1)C/C(=C/c1ccco1)C2=O	-40	3	-3	-8	-387	-28	nt
COc1cc(CNC(=O)c2nc(Cn3nc(C)c(Br)c3C)no2)cc(OC)c1	0	-11	5	1	4	1	nt
Cc1ccc(S(=O)(=O)N2C[C@H]3[C@H]4C(=O)N(c5ccccc5)C(=O)[C@H]4CC(=O)[C@H]3[C@@H]2c2ccccc2F)cc1	nt	nt	nt	nt	50*	-10	23
Cc1ccc(CN=Cc2[nH]c3ccc(Br)c(Cl)c3c2O)cc1	23	0	1	1	44*	-34	40
COC(=O)CCCC1=CC2=C(c3ccccc3)C(=O)C(C)(OC(=O)C3CCCC3)C(=O)C2=CN1C1CCCCC1 (stereo not given)	1	5	-14	-12	44*	-16	49*
COc1ccc(Nc2nc(N)c([N+](=O)[O-])c(N3CCOCC3)n2)cc1	-14	-2	-7	8	23	1	nt
Cc1cc(-c2csc(N)n2)c(C)n1C	0	-1	6	9	43*	7	16
CCCCCn1c(N)c(C#N)c2nc3ccccc3nc21	10	-3	2	3	-287	-43	nt
